The source made the active and inactive calls. The calls are words filed in the database; no cut-off is given here.

Data set [1] has as its system Musca domestica. Kind of data set: Toxicity in male house fly assessed as lowest dose required to cause complete sterility administered in food. It is filed as organism-based. The following applies: in vivo, po.
Data set [2] concerns W256. Kind of data set: Antitumor activity against rat Walker 256 cells intramuscularly allografted in rat assessed as tumor growth inhibition. The class given is functional. The following applies: W256, im. The gist of the method:
(§1)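 Dosed once daily for 5 days. Response is tumor progression in treated (T) versus untreated control (C) animals, expressed as T/C percentage. Host weight change is reported as the average net weight change of the test group minus that of the controls, in grams.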

The subject of data set [3] is Rattus norvegicus. Kind of data set: Toxicity in rat allografted with rat Walker 256 cells intramuscularly assessed as change in body weight at 3 mg/kg, qd administered for 5 days. The class given is organism-based. The following applies: in vivo, im, 120 h. More on the design: dose 3 mg/kg, route intramuscular. The gist of the method: (§2)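 Walker 256 carcinoma solid-tumour system in rats (parent line, or the line resistant to cytoxan). Dosing was one injection per day for 5 days. Toxicity was taken as the average net body-weight change of the treated group minus the average net weight change of the untreated tumour-bearing controls, in grams.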

Data set [4] concerns W256. Kind of data set: Antitumor activity against rat Walker 256 cells intramuscularly allografted in rat assessed as tumor growth inhibition at 3 mg/kg, qd administered for 5 days relative to control. The class given is functional. Particulars: W256, im, 120 h, route intramuscular, read-out: TGI. The gist of the method: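 Walker 256 carcinoma grown as a solid tumour in rats, with one injection daily for 5 days. Response is given as T/C %, the treated-group measure over the untreated-control tumour measure; a smaller value means more activity. Host toxicity is the mean net weight change of treated minus control animals, in grams.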

Data set [5] has as its system W256. Kind of data set: Antitumor activity against rat Walker 256 cells intramuscularly allografted in rat assessed as survival rate at 3 mg/kg, qd administered for 5 days. The class given is functional, organism-based. The arrangement: dose 3 mg/kg. The gist of the method: (§3)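 Rats bearing Walker 256 carcinoma as a solid tumor; lines 1-8 use a cytoxan-resistant Walker 256 subline. Dosed once daily for 5 days. Treated (T) and untreated control (C) groups are compared, and the response is given as T/C percentage, reflecting increase in survival time. Host weight change is the average weight change of the test group minus that of the controls, in grams.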

The nature of data set [6]: Toxicity in rat allografted with rat Walker 256 cells intramuscularly. It is filed as organism-based.
Data set [7] deals with Musca domestica. Kind of data set: Toxicity in male house fly assessed as lowest dose required to cause complete sterility administered in sugar. The following applies: in vivo, po. It is filed as organism-based.
The nature of data set [8]: Therapeutic index, ratio of LD50 for rat allografted with rat Walker 256 cells to ED10 for antitumor activity against rat Walker 256 cells intramuscularly allografted in rat. It is filed as cell-based. Particulars: read-out: TI. Summed up:
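Therapeutic index is LD50/ED10 in the Walker 256 solid tumour system. ED10 is the dose giving a 10% tumour weight reduction, with values extrapolated from dose-response data.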

Data set [9] is described as follows: Antitumor activity against rat Lewis-Lymphoma 8 cells allografted in Lewis-Wistar rat assessed as tumor regression at 20 mg/kg, ip administered for 2 weeks measured for 9 to 10 months relative to control. It is filed as functional. Particulars: route intraperitoneal.
Data set [10] has as its system W256. Kind of data set: Antitumor activity against rat Walker 256 cells intramuscularly allografted in rat assessed as tumor growth at 0.3 mg/kg, qd administered for 5 days (reference value: 9.2 g). The class given is functional. The following applies: route intramuscular. Summed up: as §1
In data set [11] the test system is W256. Kind of data set: Antitumor activity against rat Walker 256 cells intramuscularly allografted in rat assessed as survival rate at 0.3 mg/kg, qd administered for 5 days. The class given is functional, organism-based. The arrangement: dose 0.3 mg/kg. Summed up:
as §3

Data set [12] deals with Rattus norvegicus. Kind of data set: Toxicity in rat allografted with rat Walker 256 cells intramuscularly assessed as change in body weight at 0.3 mg/kg, qd administered for 5 days. The class given is organism-based. More on the design: dose 0.3 mg/kg, route intramuscular. The following applies: in vivo, im, 120 h. Summed up: as §2
In data set [13] the test system is W256. Kind of data set: Antitumor activity against rat Walker 256 cells intramuscularly allografted in rat assessed as survival rate at 0.4 mg/kg, qd administered for 5 days. The arrangement: dose 0.4 mg/kg. The class given is functional, organism-based. The gist of the method: as §3
For the next data set, the system named is L1210. Kind of data set: In vivo antitumor activity against mouse L1210 cells in prognostic scoring system assessed as survival rate at 2.5 mg/kg, qd administered for 15 days. The class given is functional, organism-based. More on the design: dose 2.5 mg/kg. The gist of the method:
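L1210 leukaemia in mice, run as an ascites tumour system. Injections were once daily for 9 or 15 days, or as a single dose. Response is the increase in survival time, given as T/C %, treated over untreated controls; a larger value means more activity. Weight change is the treated-group mean minus the control-group mean, in grams.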

Data set [14] deals with W256. Kind of data set: Antitumor activity against rat Walker 256 cells intramuscularly allografted in rat assessed as tumor growth inhibition at 0.4 mg/kg, qd administered for 5 days relative to control. The class given is functional. Particulars: W256, im, 120 h, route intramuscular, read-out: TGI. Summed up:
as §1

The test system of data set [15] is Rattus norvegicus. Kind of data set: Toxicity in rat allografted with rat Walker 256 cells intramuscularly assessed as change in body weight at 0.4 mg/kg, qd administered for 5 days. The class given is organism-based. The arrangement: dose 0.4 mg/kg, route intramuscular. Particulars: in vivo, im, 120 h. Summed up: as §2

Regarding `C=CCN(CC=C)P(=S)(N1CC1C)N1CC1C` (centres undefined), the Activity is given as 1% with Musca domestica [1], -7 g with Rattus norvegicus [3] and 1% in the data set with Musca domestica [7]. For the same compound, in the data set with W256 [2], the ED10 was found to be 0.7 mg/kg. Moreover, the inhibition in vivo at 3 mg/kg in the data set with W256 [4] amounted to 14%. The outcome in the data set with W256 [5] was Active. The median lethal dose (LD50) – broadly, the dose at which mortality reaches 50% – in data set [6] came out at 7 mg/kg. The selectivity ratio in data set [8] was 10.
For `C=CCN(CC=C)C(CN1CC1)C(N)=O` (centres undefined), in data set [9], the Activity was 100%.
With `C=CCN(CC=C)P(=S)(N1CC1)N1CC1`, the Activity was found to be 9.5 g with W256 [10], 0.05% in the data set on Musca domestica [1], 0 g in the data set with Rattus norvegicus [12] and 0.05% in the data set with Musca domestica [7]. Further, in the data set on W256 [11], the outcome was Active. For the same compound, in data set [6], the 50% lethal dose (LD50) came out at 2 mg/kg.
As to `C=CCN(CC=C)P(=S)(N1CC1)N1CC1C` (centres undefined), the result in the data set with W256 [13] and in the data set with L1210 was Active. The Activity was 0.25% in the data set on Musca domestica [1], 0.5% with Musca domestica [7] and -4 g with Rattus norvegicus [15]. Further, the ED10 with W256 [2] was determined as 0.4 mg/kg. Besides, the inhibition in vivo at 0.4 mg/kg in the data set on W256 [14] is 77%. The compound also gave an LD50 in data set [6] of 4 mg/kg. The selectivity ratio in [8] came out at 10.

These data come from ChEMBL document CHEMBL3272018, “Synthesis of aziridinylallylaminophosphine oxides and sulfides as potential adjuvant cancer chemotherapeutic agents” (J Med Chem, 1976).
